ChEMBL document CHEMBL1126246, “Ester and amide derivatives of E64c as inhibitors of platelet calpains” (J Med Chem, 1992)

Tests used:
[1] = target: T1, Calpain-1 catalytic subunit (Homo sapiens, UniProt P07384); assay: The ability of compound to inhibit calpain in a preparation of lysed platelets was measured with a caseinolytic assay(assay 1); settings: read-out: I50
T1 sequence (P07384 whole entry): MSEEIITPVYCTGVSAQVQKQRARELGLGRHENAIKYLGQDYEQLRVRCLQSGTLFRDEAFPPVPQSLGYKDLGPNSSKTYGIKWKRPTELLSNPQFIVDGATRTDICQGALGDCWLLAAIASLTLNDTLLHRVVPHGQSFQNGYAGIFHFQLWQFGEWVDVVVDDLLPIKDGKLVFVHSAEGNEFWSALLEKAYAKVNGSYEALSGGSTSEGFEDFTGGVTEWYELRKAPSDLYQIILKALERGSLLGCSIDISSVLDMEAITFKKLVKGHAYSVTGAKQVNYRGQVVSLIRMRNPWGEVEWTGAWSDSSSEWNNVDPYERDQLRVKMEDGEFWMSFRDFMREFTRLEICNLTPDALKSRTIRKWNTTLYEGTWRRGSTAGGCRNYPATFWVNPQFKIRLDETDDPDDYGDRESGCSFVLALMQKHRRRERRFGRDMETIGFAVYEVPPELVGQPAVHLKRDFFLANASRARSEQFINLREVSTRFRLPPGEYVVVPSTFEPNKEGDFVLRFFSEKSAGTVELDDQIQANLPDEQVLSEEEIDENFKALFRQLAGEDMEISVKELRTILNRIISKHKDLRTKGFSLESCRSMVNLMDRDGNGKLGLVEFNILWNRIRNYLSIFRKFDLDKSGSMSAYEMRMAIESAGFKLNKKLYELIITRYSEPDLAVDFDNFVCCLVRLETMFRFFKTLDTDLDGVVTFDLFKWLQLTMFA
Method in brief: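 Washed human platelets (6 × 10⁸/mL) in Hank's solution were preincubated with inhibitor at 30 °C for 3 min. CaCl₂, Triton X-100 and [³H]casein were then added and incubated 20 min at 30 °C. The reaction was stopped with TCA, and TCA-soluble radioactivity was counted. I50 was estimated from fractional inhibition at five inhibitor concentrations.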

[2] = target: T1, Calpain-1 catalytic subunit; assay: The calpain inhibitory activity(I 50) was measured as ability to enter the platelet and inhibit calpain in the intact cells(assay 3); (+)indicates substantial inhibition by 5-44 uM; format: cell-based
Method in brief: (§1)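 Washed human platelets (6 × 10⁸/mL, Hank's buffer) were preincubated with compound in DMSO at 30 °C for 15 min. Final concentrations were 0.8, 5.5, 44 or 440 μM. A23187 plus CaCl₂ was added for 10 min at room temperature. Samples were boiled in SDS sample buffer with leupeptin, run on 8% SDS-PAGE and stained with Coomassie. Loss of actin-binding protein and talin was scored.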

[3] = target: T1, Calpain-1 catalytic subunit; assay: The calpain inhibitory activity(I 50) was measured as ability to enter the platelet to inhibit calpain after cell lysis(assay 2); settings: read-out: I50
Method in brief: (§2)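 Washed human platelets (7 × 10⁸/mL, Hank's) were exposed to inhibitor for 15 min at 30 °C. Cells were diluted in Tyrode-HEPES pH 7.4, pelleted twice to remove free drug, resuspended in Hank's and equilibrated 3 min. They were then lysed with Triton X-100 plus CaCl₂ and [³H]casein for 20 min at 30 °C. TCA-soluble counts were measured. I50 came from a five-concentration line.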

[4] = target: T1, Calpain-1 catalytic subunit; assay: The calpain inhibitory activity(I 50) was measured as ability to enter the platelet to inhibit calpain after cell lysis(assay 2); (-)indicates little inhibition by 444 uM; method in brief: as §2
[5] = target: T1, Calpain-1 catalytic subunit; assay: The calpain inhibitory activity(I 50) was measured as ability to enter the platelet and inhibit calpain in the intact cells(assay 3); (-)indicates little inhibition by 444 uM; format: cell-based; method in brief: as §1
[6] = target: T1, Calpain-1 catalytic subunit; assay: The ability of compound to inhibit calpain in a preparation of lysed platelets was measured with a caseinolytic assay(assay 1); (+) indicates the compound was inhibitory, but I50 was not determined

SMILES | IC50 [1] [nM] | I50 [2] | IC50 [3] [nM] | I50 [4] | I50 [5] | I50 [6]
CC(C)CCNC(=O)[C@H](CC(C)C)NC(=O)[C@H]1O[C@@H]1C(=O)OCCF | 500 | substantial inhibition by 5-44 uM | 3000 | – | – | –
CC(C)CCNC(=O)[C@H](CC(C)C)NC(=O)[C@H]1O[C@@H]1C(=O)O [E-64C] | 40 | – | – | Little inhibition | Little inhibition | –
CC(C)CCNC(=O)[C@H](CC(C)C)NC(=O)[C@H]1O[C@@H]1C(=O)OCC(Br)(Br)Br | – | substantial inhibition by 5-44 uM | 5000 | – | – | substantial inhibition by 5-44 uM
CC(C)CCNC(=O)[C@H](CC(C)C)NC(=O)[C@H]1O[C@@H]1C(=O)OCCI | – | substantial inhibition by 5-44 uM | 6000 | – | – | substantial inhibition by 5-44 uM
CC(C)CCNC(=O)[C@H](CC(C)C)NC(=O)[C@H]1O[C@@H]1C(=O)OCC(F)(F)F | – | substantial inhibition by 5-44 uM | 2000 | – | – | substantial inhibition by 5-44 uM
CC(C)CCNC(=O)[C@H](CC(C)C)NC(=O)[C@H]1O[C@@H]1C(=O)NCCc1c[nH]c2ccc(O)cc12 | 6000 | – | 4000 | – | Little inhibition | –
CC(C)CCNC(=O)[C@H](CC(C)C)NC(=O)[C@H]1O[C@@H]1C(=O)OCCBr | 1000 | substantial inhibition by 5-44 uM | 2000 | – | – | –
CC(C)CCNC(=O)[C@H](CC(C)C)NC(=O)[C@H]1O[C@@H]1C(=O)OCCCl | 2000 | substantial inhibition by 5-44 uM | 300 | – | – | –
CC(C)CCNC(=O)[C@H](CC(C)C)NC(=O)[C@H]1O[C@@H]1C(=O)Oc1ccc2[nH]cc(CCNC(=O)OC(C)(C)C)c2c1 | 2000 | substantial inhibition by 5-44 uM | 2000 | – | – | –
CCCCC(COC(=O)[C@H]1O[C@@H]1C(=O)N[C@@H](CC(C)C)C(=O)NCCC(C)C)NC(=O)[C@H](CC(C)C)NC(=O)OCc1ccccc1 (stereo partly drawn) | 100000 | – | – | – | Little inhibition | –
CCOC(=O)[C@H]1O[C@@H]1C(=O)N[C@@H](CC(C)C)C(=O)NCCC(C)C [ALOXISTATIN] | 4000 | substantial inhibition by 5-44 uM | 4000 | – | – | –
CC(C)CCNC(=O)[C@H](CC(C)C)NC(=O)[C@H]1O[C@@H]1C(=O)OCc1ccccc1Cl | – | substantial inhibition by 5-44 uM | 2000 | – | – | substantial inhibition by 5-44 uM
CC(C)CCNC(=O)[C@H](CC(C)C)NC(=O)[C@H]1O[C@@H]1C(=O)OCC(Cl)(Cl)Cl | 700 | substantial inhibition by 5-44 uM | 1000 | – | – | –
